Assay results as given in ChEMBL document CHEMBL3244114, “Synthesis of 11 beta,13 beta- and 13 beta,16 beta-propano steroids: probes of hormonal activity” (J Med Chem, 1979).
Activity calls are given as the source filed them. No cut-off for these calls is given here.

What was measured:
[1] = biological target: T1, Progesterone receptor (Oryctolagus cuniculus) (UniProt P06186); test: Binding affinity to progesterone receptor in rabbit uterine cytosol relative to progesterone; settings: Uterus
T1 sequence (whole entry): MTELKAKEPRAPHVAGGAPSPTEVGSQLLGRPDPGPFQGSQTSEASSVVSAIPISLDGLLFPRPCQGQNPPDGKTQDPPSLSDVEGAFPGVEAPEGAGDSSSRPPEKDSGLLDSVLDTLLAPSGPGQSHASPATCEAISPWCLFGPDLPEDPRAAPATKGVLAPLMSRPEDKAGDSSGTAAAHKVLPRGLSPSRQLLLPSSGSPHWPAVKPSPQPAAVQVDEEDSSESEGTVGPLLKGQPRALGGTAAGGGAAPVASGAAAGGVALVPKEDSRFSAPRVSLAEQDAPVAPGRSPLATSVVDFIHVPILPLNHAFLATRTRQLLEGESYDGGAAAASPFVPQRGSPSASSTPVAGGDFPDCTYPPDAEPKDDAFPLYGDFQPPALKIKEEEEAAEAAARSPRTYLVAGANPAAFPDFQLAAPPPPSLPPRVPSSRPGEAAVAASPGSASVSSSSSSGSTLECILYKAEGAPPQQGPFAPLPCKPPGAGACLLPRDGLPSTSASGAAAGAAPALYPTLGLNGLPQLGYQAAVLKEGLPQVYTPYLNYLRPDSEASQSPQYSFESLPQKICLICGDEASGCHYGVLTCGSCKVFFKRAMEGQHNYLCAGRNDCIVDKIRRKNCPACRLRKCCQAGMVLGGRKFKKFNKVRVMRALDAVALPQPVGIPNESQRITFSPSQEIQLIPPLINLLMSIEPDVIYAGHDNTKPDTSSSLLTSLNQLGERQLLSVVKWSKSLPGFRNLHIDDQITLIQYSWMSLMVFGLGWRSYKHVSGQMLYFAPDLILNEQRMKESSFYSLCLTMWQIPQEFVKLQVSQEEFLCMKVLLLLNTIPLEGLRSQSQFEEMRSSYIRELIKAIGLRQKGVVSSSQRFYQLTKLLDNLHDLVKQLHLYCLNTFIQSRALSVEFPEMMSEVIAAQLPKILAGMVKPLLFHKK

[2] = system: Oryctolagus cuniculus; test: Antiprogestational activity in estradiol benzoate-primed rabbit at 10 to 15 mg, sc administered qd for 5 days by anti-Clauberg assay in presence of progesterone; assay type: functional, organism-based
Summary of the method: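 Immature rabbits (six) were primed with estradiol benzoate for 6 days. Each compound (10–15 mg) was then given with progesterone (0.8 mg) in sesame oil, subcutaneously, once daily for 5 days. The read-out was uterine stimulation. NICHD ran the assay.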

[3] = organism: Oryctolagus cuniculus; test: Progestational activity in immature rabbit assessed as uterine stimulation by Clauberg assay; assay type: functional
[4] = Solubility of the compound in carbon tetrachloride; assay type: physicochemical

In the case of `C#C[C@]1(O)CC[C@H]2[C@@H]3CCC4=CC(=O)CC[C@@H]4[C@H]3CC[C@@]21CCCCl`, the Activity [1] is reported as 1% and the Activity [2] is reported as “inactive”.
In the case of `C#C[C@]1(O)CC[C@H]2[C@@H]3CCC4=CC(=O)CC[C@@H]4[C@H]3CC[C@@]21CCCOC(=O)CBr`, the Activity [1] is reported as 2% and the Activity [2] is reported as “inactive”.
For `C#C[C@]1(O)CC[C@H]2[C@@H]3CCC4=CC(=O)CC[C@@H]4[C@H]3CC[C@@]21C`, the Activity [1] was 126%.
In the case of `C#C[C@]1(O)CC[C@H]2[C@@H]3CCC4=CC(=O)CC[C@@H]4[C@H]3CC[C@@]21CCCO`, the Activity [1] is reported as 2% and the Activity [2] is reported as “inactive”.
`C#C[C@]1(O)CC[C@H]2[C@@H]3CCC4=CC(=O)CC[C@@H]4[C@H]3[C@H]3CCC[C@]21C3` (racemic) gave an Activity [1] of 136%.
In the case of `C#C[C@]1(O)CC[C@H]2[C@@H]3CCC4=CC(=O)CC[C@@H]4[C@H]3CC[C@@]21CCC=O`, the Activity [1] is reported as 21%, the Activity [3] is reported as 5% and the Activity [2] is reported as “inactive”.
With `C#C[C@]1(O)CC[C@H]2[C@@H]3CCC4=CC(=O)CC[C@@H]4[C@H]3[C@@H](C)C[C@@]21C` the Activity [1] was 390%.
With `C#C[C@]1(O)[C@H]2CCC[C@@]13CC[C@H]1[C@@H](CCC4=CC(=O)CC[C@@H]41)[C@@H]3C2` (racemic) the Activity [1] was 1% and the Activity [2] was “inactive”.
`C#CC1(O)CC[C@H]2[C@@H]3CCC4=CC(=O)CC[C@@H]4[C@H]3CC[C@@]21CC` (mixture of isomers) gave an Activity [1] of 206%.
In the case of `C#C[C@]1(O)CC[C@H]2[C@@H]3CCC4=CC(=O)CC[C@@H]4[C@H]3CC[C@@]21CCCOC(C)=O`, the Activity [2] is reported as “inactive”.
With `COc1ccc2c(c1)CCC1=C2[C@@H]2C[C@]3(CCC2O)[C@@H](OC(C)=O)CC[C@@H]13` (stereo partly drawn) the solubility [4] was “Insoluble”.
In the case of `C#C[C@]1(O)CC[C@H]2[C@@H]3CCC4=CC(=O)CC[C@@H]4[C@H]3[C@@H](C)C[C@@]21CC` (racemic), the Activity [1] is reported as 151%.
